KDM4C inh: inhibitors of human demethylase GASC-1 KDM4C; Q9H3R0; GST-KDM4C 2-372, H3K9me3 peptide, LANCE TR-FRET; inhibition, % at 12.5 µM; 96,000 tested, 0.15% active;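 active = mean replicate inhibition above about 25%, with at least 55% of replicates also reaching it, limit read from the data, passing the limit was not always enough; inconclusive = only one of those two conditions met; inactive = neither condition met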
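reagent = H3K9me3 peptide substrate, Fe(II), 2-oxoglutarate | system = GST-tagged GASC-1 (JMJD2C) catalytic fragment, aa 2-372 | amount = enzyme final amount 10 nM | read-out = Fall in 671/618 emission ratio as inhibition | medium = HEPES buffer, pH 7.5, plus ascorbate | schedule = 30 min reaction, 60 min detection, RT | measured by = LANCE TR-FRET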
Pf Dd2 growth: P. falciparum Dd2 growth inhibition; SYBR Green, 72 h; stronger effect = lower value; 94,000 tested, 2.3% active; AID 1159554; activity change, % at 10 µM; in the data active = activity change below about -80%; inconclusive = no clear call, values can overlap the other calls
IDH1 R132H inh: inhibitors of human IDH1 R132H; O75874; IDH1 R132H reductase, diaphorase/resazurin fluorescence, 60 min; inhibition, % at 10 µM; 70,000 tested, 0.18% active; AID 624101; in the data active = inhibition above about 34%; inconclusive = no clear call, values can overlap the other calls; inactive = below about 11%;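 note: 0% = DMSO and 100% = no enzyme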
Target sequence (O75874 whole entry R132H): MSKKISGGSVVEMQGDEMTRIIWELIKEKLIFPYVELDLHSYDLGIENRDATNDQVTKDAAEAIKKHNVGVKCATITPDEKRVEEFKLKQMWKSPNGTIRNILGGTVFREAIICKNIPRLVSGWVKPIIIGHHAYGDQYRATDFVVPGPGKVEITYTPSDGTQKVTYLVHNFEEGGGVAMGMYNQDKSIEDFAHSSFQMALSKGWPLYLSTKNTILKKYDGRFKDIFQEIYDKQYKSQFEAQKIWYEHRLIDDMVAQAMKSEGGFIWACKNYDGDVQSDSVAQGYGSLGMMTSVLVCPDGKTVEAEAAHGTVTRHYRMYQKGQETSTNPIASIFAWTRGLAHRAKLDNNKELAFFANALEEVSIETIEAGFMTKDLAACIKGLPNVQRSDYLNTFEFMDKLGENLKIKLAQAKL
Tcruzi prolif: blocks T. cruzi growth in NIH3T3 culture. T. cruzi beta-gal in NIH3T3, GalScreen luminescence, 90 h. inhibition, % at 8.34 µM. 77,000 tested, 5.9% active. AID 624255;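 active = mean inhibition above about 93%, with at least 55% of replicates each passing it, limit read from the data, passing the limit was not always enough; inconclusive = only one of those two conditions holds; inactive = neither condition holds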
* marks the source's active call; other numbers are inactive results; ? = inconclusive; . = no result given; ! = not active in a repeat. Hits are enriched below; roughly 5.9% of the tested compounds scored in any of these assays.

SMILES | KDM4C inh | Pf Dd2 growth | IDH1 R132H inh | Tcruzi prolif
C[C@@H]1CN([C@@H](C)CO)C(=O)c2cccc(NC(=O)C3CCCCC3)c2O[C@H]1CN(C)Cc1ccc(Oc2ccccc2)cc1 | 1 | -67 | . | 104
COc1cccc(S(=O)(=O)N(C)C[C@@H]2OCc3ccccc3-c3c(n(C)c4ccccc34)C(=O)N([C@@H](C)CO)C[C@@H]2C)c1 | -4 | -85* | 0 | 79
COCCNC(=O)C[C@H]1C[C@@H]2c3cc(N(C)C)ccc3O[C@@H]2[C@@H](CO)O1 | 46* | 30 | -13 | .
C[C@H](CO)N1C[C@H](C)[C@@H](CN(C)C(=O)c2ccccn2)Oc2ncc(Br)cc2C1=O | 26* | 15 | 8 | .
CC(C)CC#Cc1ccc2c(c1)O[C@H](CN(C)C(=O)NC(C)C)[C@@H](C)CN([C@H](C)CO)S2(=O)=O | -1 | -5 | 0 | 85
C[C@H](CO)N1C[C@H](C)[C@@H](CN(C)S(=O)(=O)c2ccccc2)OCCCC[C@H](C)Oc2ccc(NC(=O)Nc3ccc(C(F)(F)F)cc3)cc2C1=O | 0 | -43 | 1 | 87
C[C@H]1CN([C@@H](C)CO)C(=O)c2cc(NC(=O)Nc3ccc(C(F)(F)F)cc3)ccc2O[C@@H]1CN(C)Cc1ccc(C(=O)Nc2ccccc2N)cc1 | 0 | -93* | 0 | -97
COc1cccc(C#Cc2ccc([C@H]3[C@@H](CO)N4C(=O)CN(C(=O)Cc5ccccc5)C[C@H]34)cc2)c1 | -1 | -94* | . | .
Cc1ccc(S(=O)(=O)N(C)C[C@H]2OCCCC[C@@H](C)Oc3ccc(NS(=O)(=O)c4ccc(Cl)cc4)cc3C(=O)N([C@H](C)CO)C[C@@H]2C)cc1 | -3 | -27 | . | 76
COc1ccc(S(=O)(=O)Nc2cccc3c2O[C@H](CN(C)Cc2ccc(Cl)c(Cl)c2)[C@H](C)CN([C@H](C)CO)C3=O)cc1 | 3 | 27 | -1 | -12
Cc1ccc(S(=O)(=O)N[C@H]2CC[C@H](CC(=O)NCc3ccc(Cl)c(Cl)c3)O[C@@H]2CO)cc1 | 0 | -43 | 0 | -16
CC(C)NC(=O)Nc1ccc2c(c1)CC(=O)N([C@@H](C)CO)C[C@@H](C)[C@H](CN(C)Cc1ccncc1)O2 | 1 | 3 | 43* | .
C[C@@H]1CCCCO[C@H](CN(C)C(=O)NC2CCCCC2)[C@@H](C)CN([C@H](C)CO)C(=O)c2cc(NC(=O)Nc3ccccc3)ccc2O1 | 1 | 37 | 2 | 23
COc1ccc(NC(=O)N(C)C[C@H]2OCCCC[C@@H](C)Oc3ccc(NS(=O)(=O)c4ccccc4)cc3C(=O)N([C@@H](C)CO)C[C@H]2C)cc1 | -1 | -53 | . | 106
C[C@@H]1CCCCO[C@H](CN(C)C(=O)Nc2ccc(C(F)(F)F)cc2)[C@@H](C)CN([C@@H](C)CO)C(=O)c2cc(NS(=O)(=O)c3ccc(Cl)cc3)ccc2O1 | 0 | -84* | 0 | 81
COCC(=O)N(C)C[C@H]1Oc2ncc(C#CC(C)(C)O)cc2C(=O)N([C@H](C)CO)C[C@H]1C | 0 | 22 | 0 | -80
C[C@@H]1CCCCO[C@@H](CN(C)Cc2ccc(C(F)(F)F)cc2)[C@H](C)CN([C@H](C)CO)C(=O)c2cc(NC(=O)CCCN(C)C)ccc2O1 | 6 | -89* | 1 | 77
Cc1noc(C)c1S(=O)(=O)Nc1ccc2c(c1)C(=O)N([C@H](C)CO)C[C@H](C)[C@@H](CN(C)Cc1ccc(C(=O)O)cc1)OCCCC[C@@H](C)O2 | -1 | 28 | . | 21
C[C@@H]1CN([C@@H](C)CO)C(=O)c2cccc(NC(=O)Nc3ccccc3)c2O[C@@H]1CN(C)C(=O)Nc1ccc2c(c1)OCO2 | 0 | -85* | -1 | -3
COc1ccc(-c2ccccc2[C@H]2[C@@H](CO)N(C(=O)C3CCOCC3)[C@H]2C#N)cc1 | -1 | -87* | . | .
C[C@@H]1CCCCO[C@@H](CN(C)S(=O)(=O)c2cccs2)[C@@H](C)CN([C@@H](C)CO)C(=O)c2cc(NC(=O)Nc3ccccc3)ccc2O1 | -1 | . | . | 54
C[C@@H]1CCCCO[C@H](CN(C)C(=O)Nc2ccc(C(F)(F)F)cc2)[C@@H](C)CN([C@@H](C)CO)C(=O)c2cc(NS(=O)(=O)c3ccc(F)cc3)ccc2O1 | 0 | -84* | 2 | 78
Cc1ccccc1S(=O)(=O)N(C)C[C@@H]1OCc2ccccc2-c2c(n(C)c3ccccc23)C(=O)N([C@@H](C)CO)C[C@H]1C | -3 | ? | . | 62
COCC#Cc1ccc2c(c1)O[C@H](CN(C)S(=O)(=O)c1cccc(F)c1)[C@H](C)CN([C@@H](C)CO)S2(=O)=O | -2 | -69 | 0 | 42
CCCN(C)C[C@H]1OCCCC[C@@H](C)Oc2ccc(NC(=O)Cc3ccccc3)cc2C(=O)N([C@@H](C)CO)C[C@H]1C | -1 | -86* | -2 | 23
SMILES | KDM4C inh | Pf Dd2 growth | IDH1 R132H inh | Tcruzi prolif
CCCN(C)C[C@@H]1Oc2cc(C#Cc3cccnc3)ccc2S(=O)(=O)N([C@@H](C)CO)C[C@H]1C | -2 | -89* | 2 | 61
C[C@H](CO)N1C[C@H](C)[C@H](CN(C)CC2CCCCC2)OCCCC[C@H](C)Oc2ccc(NC(=O)CCCCCC(=O)Nc3ccccc3N)cc2C1=O | 3 | -82* | . | 89
C[C@@H]1CCCCO[C@H](CN(C)Cc2ccc(C(F)(F)F)cc2)[C@@H](C)CN([C@@H](C)CO)C(=O)c2cc(NC(=O)Nc3ccccc3)ccc2O1 | 0 | -82* | . | 70
CC(=O)Nc1ccc(C(=O)CSc2nc3ccccc3c(=O)[nH]2)cc1 | . | . | 0 | .
COc1ccccc1C#Cc1ccc([C@H]2[C@@H](CO)N(C(=O)C3CCCC3)[C@H]2C#N)cc1 | -4 | -27 | . | .
Cc1noc(C)c1NC(=O)N(C)C[C@H]1Oc2cc(C#CCC3CCCC3)ccc2S(=O)(=O)N([C@@H](C)CO)C[C@@H]1C | -1 | -22 | -2 | .
COc1ccc(S(=O)(=O)N(C)C[C@@H]2OCCCC[C@@H](C)Oc3ccc(NC(=O)Nc4ccc(C(F)(F)F)cc4)cc3C(=O)N([C@H](C)CO)C[C@@H]2C)cc1 | -1 | -84* | . | 59
Cc1ccc(S(=O)(=O)N2C[C@@H]3N[C@H](C2)C3c2ccc(-c3ccncc3)cc2)cc1 (some centres not stated) | 1 | -81*! | . | .
COc1ccc(NC(=O)N2CCC3(CC2)CN(C(=O)C2CCC2)[C@@H](CO)c2c3c3ccc(OC)cc3n2C)cc1 | 0 | -93* | . | .
COc1ccc(CN(C)C[C@@H]2Oc3ccc(NC(=O)CCCCCC(=O)Nc4ccccc4N)cc3CC(=O)N([C@@H](C)CO)C[C@@H]2C)cc1 | 2 | -87* | . | .
CCCC(=O)Nc1ccc2c(c1)C(=O)N(C)[C@H]1CC[C@H](CC(=O)NCCCN(C)C)O[C@H]1CO2 | 2 | 7 | . | -8
C[C@H](CO)N1C[C@H](C)[C@@H](CN(C)S(=O)(=O)c2cn(C)cn2)Oc2ccc(NC(=O)CCC(F)(F)F)cc2CC1=O | 26* | 42 | 10 | -11
O=C(CCCN1C(=O)c2cccc3cccc(c23)C1=O)Nc1ccccc1Br | . | . | 0 | .
CCCN(C)C[C@H]1OCCCC[C@H](C)Oc2ccc(NC(=O)c3ccncc3)cc2C(=O)N([C@H](C)CO)C[C@H]1C | 0 | -86* | . | -2
COc1cccc(-c2cccc(-c3nc(C(=O)Nc4ccc(-c5ccccc5)cc4)cc4c3[C@@H](CCO)N(S(=O)C(C)(C)C)C4)c2)c1 (some centres not stated) | -3 | -84* | . | .
CC(C)C#Cc1ccc([C@@H]2[C@H]3CN(CC4CC4)CCCCN3[C@H]2CO)cc1 | 0 | -15 | . | 49

Assay outcomes: PubChem BioAssay, Broad Institute
